Activity calls are given as the source filed them. No cut-off for these calls is given here.
Key:
[1] = target: T1, Prostaglandin G/H synthase 1 (Ovis aries, UniProt P05979); assay: Inhibition of ram seminal vesicle COX1 assessed as PGE2 production by enzyme immunoassay
T1 sequence (P05979 whole entry): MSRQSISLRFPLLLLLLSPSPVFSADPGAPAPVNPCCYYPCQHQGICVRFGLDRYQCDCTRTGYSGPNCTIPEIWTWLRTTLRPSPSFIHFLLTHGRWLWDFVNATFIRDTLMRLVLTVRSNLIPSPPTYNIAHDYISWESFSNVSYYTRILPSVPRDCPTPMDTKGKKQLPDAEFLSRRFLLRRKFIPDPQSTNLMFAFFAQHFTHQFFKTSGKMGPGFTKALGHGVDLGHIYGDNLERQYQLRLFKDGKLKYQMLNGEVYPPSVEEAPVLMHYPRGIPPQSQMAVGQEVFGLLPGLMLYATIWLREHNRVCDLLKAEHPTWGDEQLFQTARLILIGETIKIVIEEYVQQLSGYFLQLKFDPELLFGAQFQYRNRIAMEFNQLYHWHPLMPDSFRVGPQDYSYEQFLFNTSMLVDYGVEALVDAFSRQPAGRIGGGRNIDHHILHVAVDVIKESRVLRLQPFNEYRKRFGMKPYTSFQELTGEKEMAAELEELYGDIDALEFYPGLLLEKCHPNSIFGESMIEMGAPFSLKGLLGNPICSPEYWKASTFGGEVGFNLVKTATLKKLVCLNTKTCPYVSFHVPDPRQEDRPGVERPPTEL
How it was run: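 Purified PGHS-1 from ram seminal vesicles; PGE2 product measured by competitive EIA; samples in ethanol. IC50 from at least three concentrations, duplicates, at least three independent experiments, by nonlinear regression.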

[2] = target: T2, Peroxisome proliferator-activated receptor alpha (Homo sapiens) (UniProt Q07869); assay: Activation of PPARalpha transfected in HEK293 cells at 10 uM after 18 hrs by firefly luciferase reporter gene-based luminescence assay; type: cell-based
T2 sequence (whole entry): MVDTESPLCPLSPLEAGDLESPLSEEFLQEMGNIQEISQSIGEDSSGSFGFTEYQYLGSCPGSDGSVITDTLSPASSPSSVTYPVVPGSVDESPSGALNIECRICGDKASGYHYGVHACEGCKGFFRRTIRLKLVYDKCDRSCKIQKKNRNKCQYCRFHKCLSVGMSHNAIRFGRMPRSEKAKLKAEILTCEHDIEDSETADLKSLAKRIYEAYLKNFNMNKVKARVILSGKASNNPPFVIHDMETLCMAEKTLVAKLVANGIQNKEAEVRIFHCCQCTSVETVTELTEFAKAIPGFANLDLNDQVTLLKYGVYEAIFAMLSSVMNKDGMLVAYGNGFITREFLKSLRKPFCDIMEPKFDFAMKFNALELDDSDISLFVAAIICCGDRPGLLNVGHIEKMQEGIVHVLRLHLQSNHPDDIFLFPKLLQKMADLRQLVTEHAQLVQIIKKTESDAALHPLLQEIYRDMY

Mus musculus [3] = assay: Antiinflammatory activity in CD1 mouse ear dermatitis model assessed as inhibition of Croton oil-induced ear edema at 0.30 umol administered topically per cm'2 of ear measured after induction of dermatitis relative to untreated control; type: functional
How it was run: (§1)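 Male CD-1 mice (28–32 g), anesthetized with ketamine 145 mg/kg i.p.; right ear (about 1 cm2) given 80 μg croton oil in 15 μL acetone, with test substance co-applied in acetone; left ear left untreated. Controls received irritant only. 6 mm punches taken from both ears; edema = weight difference treated minus untreated; % inhibition vs controls. ID50 by graphic interpolation of log dose–effect curves; ANOVA with Dunnett's test.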

Mus musculus [4] = assay: Antiinflammatory activity in CD1 mouse ear dermatitis model assessed as inhibition of Croton oil-induced ear edema at 0.10 umol administered topically per cm'2 of ear measured after induction of dermatitis relative to untreated control; type: functional; how it was run: as §1
[5] = Inhibition of NFkappaB activity transfected in HEK293 cells pretreated for 1 hr before 6 hrs of LPS challenge by luciferase reporter gene assay; conditions: Homo sapiens
[6] = target: T3, Peroxisome proliferator-activated receptor gamma (Homo sapiens) (UniProt P37231); assay: Activation of PPARgamma transfected in HEK293 cells at 10 uM after 18 hrs by firefly luciferase reporter gene-based luminescence assay; type: cell-based
T3 sequence (whole entry): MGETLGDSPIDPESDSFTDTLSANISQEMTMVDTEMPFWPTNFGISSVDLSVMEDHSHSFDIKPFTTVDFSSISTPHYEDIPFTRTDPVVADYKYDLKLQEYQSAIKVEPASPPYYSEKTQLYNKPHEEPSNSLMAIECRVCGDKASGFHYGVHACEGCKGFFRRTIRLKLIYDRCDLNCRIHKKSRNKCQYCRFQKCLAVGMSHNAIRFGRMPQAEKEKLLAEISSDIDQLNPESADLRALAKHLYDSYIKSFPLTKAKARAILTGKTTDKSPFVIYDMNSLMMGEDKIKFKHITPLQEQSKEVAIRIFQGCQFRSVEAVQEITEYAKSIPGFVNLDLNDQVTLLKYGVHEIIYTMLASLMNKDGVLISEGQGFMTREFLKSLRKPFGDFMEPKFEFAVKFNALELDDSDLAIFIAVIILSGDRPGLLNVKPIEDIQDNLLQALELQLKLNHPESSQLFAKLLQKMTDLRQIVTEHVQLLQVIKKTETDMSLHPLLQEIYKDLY

[7] = target: T4, Glucocorticoid receptor (Homo sapiens) (UniProt P04150); assay: Activation of GR transfected in HEK293 cells at 10 uM after 18 hrs by firefly luciferase reporter gene-based luminescence assay; type: cell-based
T4 sequence (whole entry): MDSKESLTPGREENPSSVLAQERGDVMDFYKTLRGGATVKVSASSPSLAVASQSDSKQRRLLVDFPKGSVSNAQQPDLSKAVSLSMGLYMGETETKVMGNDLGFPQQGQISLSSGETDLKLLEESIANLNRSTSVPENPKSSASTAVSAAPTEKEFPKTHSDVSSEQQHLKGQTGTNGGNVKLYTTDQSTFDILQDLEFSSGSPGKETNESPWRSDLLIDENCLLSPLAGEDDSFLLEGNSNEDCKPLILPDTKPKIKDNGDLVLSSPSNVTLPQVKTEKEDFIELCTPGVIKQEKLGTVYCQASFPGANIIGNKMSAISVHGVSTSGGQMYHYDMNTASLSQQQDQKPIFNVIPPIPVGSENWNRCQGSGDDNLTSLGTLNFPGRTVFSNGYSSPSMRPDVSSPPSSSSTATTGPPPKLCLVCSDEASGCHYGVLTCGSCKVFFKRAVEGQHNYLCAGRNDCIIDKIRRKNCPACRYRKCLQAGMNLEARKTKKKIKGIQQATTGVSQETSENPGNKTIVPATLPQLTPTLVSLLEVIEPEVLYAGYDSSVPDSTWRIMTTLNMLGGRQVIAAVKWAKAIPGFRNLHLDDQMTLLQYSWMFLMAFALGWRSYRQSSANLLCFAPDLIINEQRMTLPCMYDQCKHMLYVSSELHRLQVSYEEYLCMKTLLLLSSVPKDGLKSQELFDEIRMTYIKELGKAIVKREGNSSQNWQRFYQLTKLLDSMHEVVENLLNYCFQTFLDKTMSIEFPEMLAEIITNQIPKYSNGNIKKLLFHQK

| Compound | IC50 [1] [µM] | Activity [2] | inhibition (INH) (Mus musculus [3]) [%] | inhibition (INH) (Mus musculus [4]) [%] | IC50 [5] [µM] | Activity [6] | Activity [7] |
| --- | --- | --- | --- | --- | --- | --- | --- |
| C/C=C/c1ccc2oc(-c3ccc(O)cc3)cc2c1 | 18.3 | inactive | 35 | 14 | 1.4 | inactive | inactive |
| C/C=C/c1ccc2oc(-c3ccc(O)cc3OC)cc2c1 [RATANIAPHENOL III] | 2.7 | inactive | 35 | 12 | > 20 | inactive | inactive |
| C/C=C/c1ccc2oc(-c3ccc(O)cc3)c(C)c2c1 [RATANIAPHENOL II] | 3 | inactive | 41 | 13 | – | inactive | inactive |
| COc1cc(O)ccc1-c1cc2cc(CCCO)ccc2o1 | > 50 | inactive | 32 | 13 | – | inactive | inactive |
| COc1ccc(-c2cc3cc(CCCO)ccc3o2)c(O)c1 | > 50 | inactive | 50 | 25 | 5.9 | inactive | inactive |
| C/C=C/c1ccc2oc(-c3ccc(O)cc3O)cc2c1 | 3.8 | inactive | 29 | 15 | – | inactive | inactive |
| C/C=C/c1ccc2oc(-c3ccc(OC)cc3O)cc2c1 [RATANIAPHENOL I] | > 50 | inactive | 33 | 9 | 14.7 | inactive | inactive |
| C[C@@H]1[C@H](C)[C@@H](c2ccc(O)cc2)O[C@H]1c1ccc(O)cc1 | > 50 | inactive | 52 | 14 | > 20 | inactive | inactive |
| C[C@@H]1[C@H](C)[C@@H](c2ccc(O)cc2)O[C@@H]1c1ccc(O)cc1 | > 50 | inactive | 39 | 19 | – | inactive | inactive |
| C/C=C/c1ccc2c(c1)[C@H](CO)[C@@H](c1ccc(O)cc1)O2 | > 50 | inactive | 36 | 17 | – | inactive | inactive |
| C/C=C/c1ccc2c(c1)[C@@H](C)[C@H](c1ccc(O)cc1)O2 | > 50 | inactive | 45 | 25 | > 20 | inactive | inactive |
